Laboratory results reported in ChEMBL document CHEMBL4725371, “A Novel Redox Modulator Induces a GPX4-Mediated Cell Death That Is Dependent on Iron and Reactive Oxygen Species” (J Med Chem, 2020).
pIC50: −log10 of the molar value. The source made the active and inactive calls. The calls are words filed in the database; no cut-off is given here.

What was measured:
[1] = test system: MIA PaCa-2; experiment: Induction of ferroptosis in human MIA PaCa-2 cells assessed as increase in lipid peroxidation at 0.5 uM measured after 24 hrs by C11-BODIPY dye based fluorescence assay; format: functional, cell-based
Procedure, shortened: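 MIA PaCa-2 cells were treated for the set time, then given 10 μM C11-BODIPY for 30 min at 37 °C and washed. Fluorescence was read at 581/591 nm (reduced dye) and 488/510 nm (oxidized dye). The intensity ratio was compared by unpaired t-test.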

[2] = test system: MIA PaCa-2; experiment: Cytotoxicity against human MIA PaCa-2 cells measured after 72 hrs by MTT assay; format: functional, cell-based; details: MIA PaCa-2, 72 h
Procedure, shortened: (§1)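 Cells were kept in RPMI 1640 with 10% FBS at 37 °C, 5% CO₂, under 35 passages. Cells were seeded, attached overnight and treated with compound or DMSO for 72 h. MTT was added at 0.3 mg/mL for 3 h, then dissolved in DMSO and read as absorbance at 570 nm. IC50 was fitted from the curve. Values are mean ± sd of three independent experiments.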

[3] = test system: BXPC-3; experiment: Cytotoxicity against human BXPC-3 cells measured after 72 hrs by MTT assay; format: functional, cell-based; details: BXPC-3, 72 h; procedure, shortened: as §1
[4] = test system: PANC-1; experiment: Cytotoxicity against human PANC-1 cells measured after 72 hrs by MTT assay; format: functional, cell-based; details: PANC-1, 72 h; procedure, shortened: as §1
[5] = Drug level in mouse plasma treated with QD394 at 500 uM measured after 0.5 hrs by LC-MS/MS analysis

Row | SMILES | Activity [1] | pIC50 [2] | pIC50 [3] | pIC50 [4] | Drug uptake [5]
1 | COC(=O)c1ccc([C@H]2c3[nH]c4ccccc4c3C[C@H](C(=O)OC)N2C(=O)CCl)cc1 | Active | – | – | – | –
2 | O=C1C(Nc2ccc(-c3ccc(Cl)cc3)cc2)=CC(=O)c2ncncc21 | – | 5.01 | 5.00 | 5.36 | –
3 | O=C1C(Nc2cccc(-c3ccccc3)c2)=CC(=O)c2ncncc21 | – | 5.62 | 5.29 | 5.64 | –
4 | CN1CCN(c2ccc(NC3C(=O)c4cncnc4C(=O)C3O)cc2)CC1 (stereo unspecified) | – | – | – | – | Active
5 | O=C1C(Nc2ccc(-c3cc(Cl)cc(Cl)c3)cc2)=CC(=O)c2ncncc21 | – | 5.51 | 5.48 | 5.72 | –
